TAAR1 agonist: human TAAR1 agonists, primary screen, Fluo-8 calcium fluorescence, CHO RD-HGA16 cells; Trace amine-associated receptor 1 (Homo sapiens), Q96RJ0; vehicle wells 0%, saturating PEA agonist 100%; activation, % at 3 µM; 360,000 tested, 0.99% active; AID 624467, 2012;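 active = activation above the mean activation of all test compounds in the run plus 3 SD, cut at about 38% in these data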
Target sequence (Q96RJ0 whole entry, looked up): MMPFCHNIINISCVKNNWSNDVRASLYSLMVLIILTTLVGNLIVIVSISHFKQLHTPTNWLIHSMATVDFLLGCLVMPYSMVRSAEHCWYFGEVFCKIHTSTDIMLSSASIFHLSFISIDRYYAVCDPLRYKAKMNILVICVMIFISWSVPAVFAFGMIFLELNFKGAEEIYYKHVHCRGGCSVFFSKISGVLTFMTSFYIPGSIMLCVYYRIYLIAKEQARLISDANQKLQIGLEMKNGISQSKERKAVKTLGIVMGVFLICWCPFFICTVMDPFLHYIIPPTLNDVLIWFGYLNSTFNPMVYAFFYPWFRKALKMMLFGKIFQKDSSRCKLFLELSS
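Assay system: CHO-derived RD-HGA16 cells with stable Gα16 and human TAAR1; timing: 17-24 h seeding, 75 min 37 °C dye, 30 min RT; read-out: % activation from peak over basal fluorescence ratio, DMSO-to-PEA scaled; measured by: kinetic Fluo-8 calcium fluorescence; benchmarks: low control DMSO, high control PEA (EC100); doses: 3 µM single concentration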
VLA-4 inh: inhibition in human VLA-4 binding assay, primary screen, VLA-4 allosteric modulator project, MLPCN library, flow cytometry, VLA-4 expressing cells. 330,000 tested, 0.2% active. inhibition, % (about 7 µM as worked out from the volumes in the protocol). ligand binding flow cytometry. Integrin alpha-4 (Homo sapiens), P13612; in the data active = inhibition above about 50%
TAAR1 antagonist: human TAAR1 antagonists, primary screen, Fluo-8 calcium fluorescence, CHO RD-HGA16 cells; inhibition, % at 3 µM; antagonist; 360,000 tested, 1.5% active;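 active = inhibition above a per-plate cutoff, the mean inhibition of test compounds on that plate plus 3 SD, cut at about 49% in these data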;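 also: 0% = DMSO plus EC80 beta-PEA response and 100% = DMSO alone without agonist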
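Material: RD-HGA16 CHO cells with stable hTAAR1 and Gα16; Dosing: single nominal final test compound concentration of 3 µM; Schedule: seeding 17-24 h prior, 75-min 37 °C, 30-min RT dye loading; Detection: kinetic Fluo-8 calcium fluorescence measurement; Measure: % inhibition from peak post-agonist over basal fluorescence ratio; Benchmarks: vehicle and agonist controls.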
Platelet DG rel: inhibitors of platelet dense granule secretion, primary screen, cell-based, MLPCN, human platelets; inhibition, %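 (compounds screened at 7.5 µM in platelet-rich plasma)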; AID 1663, 2009; human platelet-rich plasma, SFLLRN dense granule ATP release, luminescence; 300,000 tested, 0.22% active;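 active = mean replicate score, as percent of positive control, at or above 50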
Rce1 inh: yeast Rce1p protease inhibitors, primary screen, biochemical, fluorescence, cell-free homogeneous | CAAX prenyl protease 2 (Saccharomyces cerevisiae (strain ATCC 204508 / S288c)), Q03530 | yeast membranes, quenched prenylated peptide cleavage fluorescence | calls only | 290,000 tested, 0.27% active | AID 2563, 2010;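 active = fall in fluorescence gain of 50% or more versus controls, with final raw signal at or below 3038400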;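 also: plate controls were neutral control wells for no effect and wells lacking membranes for full effect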
Target sequence (Q03530 whole entry, looked up): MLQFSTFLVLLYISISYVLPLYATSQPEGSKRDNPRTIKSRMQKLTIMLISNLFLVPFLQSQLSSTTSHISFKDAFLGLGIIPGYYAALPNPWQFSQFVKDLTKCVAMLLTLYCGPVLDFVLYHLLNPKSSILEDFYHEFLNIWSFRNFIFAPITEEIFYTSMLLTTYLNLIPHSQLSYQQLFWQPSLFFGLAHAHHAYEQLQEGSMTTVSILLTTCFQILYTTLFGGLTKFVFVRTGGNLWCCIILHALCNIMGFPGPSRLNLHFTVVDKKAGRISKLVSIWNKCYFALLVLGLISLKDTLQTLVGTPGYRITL
TAAR1 nonsel count: nonselective antagonists in TAAR1 counter-screen cells, counter-screen for hTAAR1 antagonist project, cell-based, fluorescence, calcium | shares compounds with TAAR1 antagonist | counterscreen cell line, antagonist mode | inhibition, % at 3 µM | 2,400 tested, 77% active | AID 651780, 2012; in the data active = inhibition above about 22%;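 also: CHO-Ga16 host cells stimulated with ATP at an EC80 level; 0% = agonist EC80 plus vehicle and 100% = vehicle without agonist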
TAAR1 ant conf: human TAAR1 antagonists, retest of hits, confirmation, cell-based, fluorescence | shares compounds with TAAR1 antagonist | TAAR1-expressing cells, fluorescence antagonist read-out | inhibition, % at 3 µM | 2,400 tested, 40% active | AID 651785, 2012; in the data active = inhibition above about 49%;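 also: CHO-Ga16 host cells challenged with agonist PEA near its EC80; 0% = agonist at EC80 plus vehicle and 100% = vehicle with no agonist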
Ga16 ag counter: calcium activation in Ga16-expressing cells, counter-screen for TAAR1 antagonist project, cell-based, fluorescence; 2,400 tested, 18% active; agonist counterscreen; activation, % at 3 µM; AID 651953, 2012; shares compounds with TAAR1 antagonist; in the data active = activation above about 12%;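 also: 0% = vehicle wells and 100% = saturating stimulus response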
TAAR1 ag count: TAAR1 activation by candidate antagonists – cell-based, fluorescence, counter-screen for TAAR1 antagonist project | activation, % at 3 µM | AID 651955, 2012 | 2,400 tested, 2% active | shares compounds with TAAR1 antagonist | hTAAR1 cell line, agonist mode; in the data active = activation above about 37%;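 also: CHO cells stably expressing TAAR1 with calcium dye readout; 0% = DMSO vehicle and 100% = full agonist response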
Numbers without * were called inactive. A selection: hits, their analogues and other compounds. The true share with any hit is near 2.6%.

Screening COc1ccc(COc2cc(-c3cccc(OC)c3)nc3ccc(NC(=O)c4cccnc4)cc23)cc1 returned TAAR1 agonist 12, VLA-4 inh 2, TAAR1 antagonist 69*, Platelet DG rel 8, Rce1 inh inactive, TAAR1 nonsel count 35*, TAAR1 ant conf 47, Ga16 ag counter 6 and TAAR1 ag count 8.
CCOc1ccccc1NC(=O)c1cc(-c2ccccn2)nc2ccccc12 was read as TAAR1 agonist 26, VLA-4 inh 44, TAAR1 antagonist 55*, TAAR1 nonsel count 21, TAAR1 ant conf 46, Ga16 ag counter 9 and TAAR1 ag count 7.
Screening COc1ccc(OC)c(N(CC(=O)NCc2ccccc2)S(=O)(=O)c2ccc(OC)c(OC)c2)c1 returned TAAR1 agonist 14, VLA-4 inh -7, TAAR1 antagonist 51*, Platelet DG rel -12, Rce1 inh inactive, TAAR1 nonsel count 22*, TAAR1 ant conf 36, Ga16 ag counter 9 and TAAR1 ag count 8.
`O=C(CN1CCN(c2ccccn2)CC1)Nc1ccc([N+](=O)[O-])cc1C(=O)Nc1ccccc1F` gave TAAR1 agonist 3, VLA-4 inh 3, TAAR1 antagonist 57*, Platelet DG rel 5, Rce1 inh inactive, TAAR1 nonsel count 17, TAAR1 ant conf 40, Ga16 ag counter 16* and TAAR1 ag count 5.
For COc1cc(OC)c(NC(=O)c2ccccc2F)cc1Cl the results were TAAR1 agonist 3, VLA-4 inh 19, TAAR1 antagonist 3, Platelet DG rel -12 and Rce1 inh inactive.
`CCN(CC)S(=O)(=O)c1ccc(Nc2nc3ccccc3n3nnnc23)cc1` gave TAAR1 agonist 10, VLA-4 inh 3, TAAR1 antagonist 49*, Platelet DG rel -27, Rce1 inh inactive, TAAR1 nonsel count 23*, TAAR1 ant conf 42, Ga16 ag counter 10 and TAAR1 ag count 15.
O=C(N=Nc1c(O)[nH]c2ccccc12)c1cc(-c2ccc(F)cc2)n[nH]1 was read as TAAR1 agonist 4, VLA-4 inh -12, TAAR1 antagonist 65*, Platelet DG rel 0, Rce1 inh inactive, TAAR1 nonsel count 14, TAAR1 ant conf 15, Ga16 ag counter 2 and TAAR1 ag count 0.
CCOC(=O)CNC(=O)CSc1nc(C(C)C)nc2c1cnn2-c1ccccc1 was read as TAAR1 agonist 1 and TAAR1 antagonist -17.
For O=C(COc1ccc([N+](=O)[O-])cc1)NNC(=O)Nc1cccc(F)c1 the results were TAAR1 agonist 16, VLA-4 inh -6, TAAR1 antagonist -26, Platelet DG rel -9 and Rce1 inh inactive.
Screening C[n+]1cccc(O)c1SCc1ccccc1 returned TAAR1 agonist 3, VLA-4 inh 26, TAAR1 antagonist 18, Platelet DG rel -9 and Rce1 inh inactive.
`Oc1cc(OCc2ccccc2)ccc1-c1[nH]ncc1-c1ccccc1` gave TAAR1 agonist 1, VLA-4 inh -2, TAAR1 antagonist 12, Platelet DG rel 1 and Rce1 inh inactive.
COc1ccc(NC(=O)N2CCN(c3nc(-c4cccc(OC)c4)cs3)CC2)cc1 was read as TAAR1 agonist 10, VLA-4 inh 7, TAAR1 antagonist 64*, Platelet DG rel -5, Rce1 inh inactive, TAAR1 nonsel count 38*, TAAR1 ant conf 59*, Ga16 ag counter 8 and TAAR1 ag count 1.
O=S(=O)(NC1c2cccc3cccc(c23)C1N1CCNCC1)c1ccc(Cl)cc1 (stereo not drawn) was read as TAAR1 agonist 3, VLA-4 inh 12, TAAR1 antagonist 9, Platelet DG rel -1 and Rce1 inh inactive.
Screening CCOc1ccccc1CN1CCNC(=O)C1CC(=O)NCCc1ccccn1 (stereo not drawn) returned TAAR1 agonist 18, VLA-4 inh 11, TAAR1 antagonist -23, Platelet DG rel 2 and Rce1 inh inactive.
`COC(=O)c1cc2c(c3c4cc(F)ccc4n(C(=O)c4ccccc4)c13)C(=O)N(Cc1ccco1)C2` gave TAAR1 agonist 15, TAAR1 antagonist 68*, TAAR1 nonsel count 26*, TAAR1 ant conf 44, Ga16 ag counter 10 and TAAR1 ag count 8.
Cc1ccc(NC(=O)NNC(=O)CSC2CCc3ccccc32)c(C)c1 (stereo not drawn) was read as TAAR1 agonist -2 and TAAR1 antagonist -21.
`Cc1ccccc1S(=O)(=O)Oc1ccc2ccc(O)cc2c1` gave TAAR1 agonist 3, VLA-4 inh 19, TAAR1 antagonist 66*, Platelet DG rel 0, Rce1 inh inactive, TAAR1 nonsel count 30*, TAAR1 ant conf 45, Ga16 ag counter 5 and TAAR1 ag count 7.
Screening COc1cc(-c2nnc(SCC(=O)c3ccc(C)cc3)o2)cc(OC)c1OC returned TAAR1 agonist 4, VLA-4 inh -12, TAAR1 antagonist 54*, Platelet DG rel 5, Rce1 inh inactive, TAAR1 nonsel count 26*, TAAR1 ant conf 28, Ga16 ag counter 4 and TAAR1 ag count 1.
For O=C(Nc1ccc(N2CCOCC2)c(Cl)c1)c1ccc(F)cc1 the results were TAAR1 agonist 14, VLA-4 inh 9, TAAR1 antagonist 63*, Platelet DG rel 1, Rce1 inh inactive, TAAR1 nonsel count 18, TAAR1 ant conf 29, Ga16 ag counter 10 and TAAR1 ag count 8.
For NC(=O)C1CCN(C(=O)c2cc(-c3ccc(Cl)cc3)nc3ccccc23)CC1 the results were TAAR1 agonist 7, VLA-4 inh -8, TAAR1 antagonist 54*, TAAR1 nonsel count 23*, TAAR1 ant conf 38, Ga16 ag counter 7 and TAAR1 ag count 1.
For CC(=O)c1cccc(NC(=O)c2cc(S(=O)(=O)N3CCCCC3)ccc2N2CCOCC2)c1 the results were TAAR1 agonist 0 and TAAR1 antagonist -1.

Source: PubChem BioAssay (several laboratories)
